ChEMBL document CHEMBL1148951, “New macrolides from the sponge Chondrosia corticata” (2004)
Converted amounts (≈) assume the structure as drawn.

Tests used:
Type in all cases: functional
K562 = experiment: Cytotoxicity against human K562 cells by MTT assay; settings: read-out: LC50 (the source's name)
Aspergillus niger = experiment: Antifungal activity against Aspergillus niger at 2 ug/disk by paper disk method; settings: read-out: IZ
Summary of the method: (§1)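 Paper disk diffusion assay with 2 µg of compound loaded per disk. The read-out is the diameter of the clear zone around the disk.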

Candida albicans = experiment: Antifungal activity against Candida albicans at 2 ug/disk by paper disk method; settings: read-out: IZ; summary of the method: as §1

SMILES | CC50 (K562) | zone of inhibition at 2 µg/disc (Aspergillus niger) | zone of inhibition at 2 µg/disc (Candida albicans)
COC(CC1OC(=O)CC(O)C/C=C\C(=O)C(C)C(OC)c2coc(n2)-c2coc(n2)-c2coc(n2)/C=C\CCC1C)C(C)CCC(=O)C(C)C(C/C=C/N(C)C=O)OC (stereo not drawn) | 0.9 µg/mL (≈ 1.08 µM) | 10 mm | 10 mm
COC(CC1OC(=O)CC(O)CCCC(=O)C(C)C(OC)c2coc(n2)-c2coc(n2)-c2coc(n2)/C=C/CCC1C)C(C)CCC(=O)C(C)C(C/C=C/N(C)C=O)OC (stereo not drawn) [DIHYDROHALICHONDRAMIDE] | 0.32 µg/mL (≈ 0.381 µM) | 11 mm | 19 mm
COC(CC1OC(=O)CC(O)C/C=C/C(=O)C(C)C(OC)c2coc(n2)-c2coc(n2)-c2coc(n2)/C=C/CCC1C)C(C)CCC(=O)C(C)C(C/C=C/N(C)C=O)OC (stereo not drawn) [HALICHONDRAMIDE] | 0.19 µg/mL (≈ 0.227 µM) | 21 mm | 18 mm
COC(=O)c1coc(/C=C/CCC(C)C(CC(OC)C(C)CCC(=O)C(C)C(C/C=C/N(C)C=O)OC)OC(=O)CC(O)C/C=C/C(=O)C(C)C(OC)c2coc(C(N)=O)n2)n1 (stereo not drawn) [HALISHIGAMIDE D] | 92 µg/mL (≈ 105 µM) | – | –
COC(CC1OC(=O)CC(O)CC(O)CC(=O)C(C)C(OC)c2coc(n2)-c2coc(n2)-c2coc(n2)/C=C/CCC1C)C(C)CCC(=O)C(C)C(C/C=C/N(C)C=O)OC (stereo not drawn) [JASPISAMIDE A] | 0.31 µg/mL (≈ 0.363 µM) | 10 mm | 18 mm
COC(CC1OC(=O)CC(O)/C=C/CC(=O)C(C)C(OC)c2coc(n2)-c2coc(n2)-c2coc(n2)/C=C/CCC1C)C(C)CCC(=O)C(C)C(C/C=C/N(C)C=O)OC (stereo not drawn) [NEOHALICHONDRAMIDE] | 0.38 µg/mL (≈ 0.454 µM) | 15 mm | 20 mm
COC(=O)c1nc(-c2nc(C(OC)C(C)C(=O)/C=C/CC(O)CC(=O)OC(CC(OC)C(C)CCC(=O)C(C)C(C/C=C/N(C)C=O)OC)C(C)CC/C=C/C(N)=O)co2)co1 (stereo not drawn) [SECOHALICHONDRAMIDE] | > 500 µg/mL | – | 15 mm
